Published values from different studies.
Lines come from different studies, so protocols differ.
Organism: Human immunodeficiency virus 1
Observed: viral replication

Compound | assay | system | conditions | endpoint | result
CC(C)CN(C[C@@H](O)[C@H](Cc1ccccc1)NC(=O)O[C@H]1CCO[C@H]2OCC[C@H]21)S(=O)(=O)c1ccc(B(O)O)cc1 | inhibitor | MT2 | – | IC50 | 120 nM
CC(C)CN(C[C@@H](O)[C@H](Cc1ccccc1)NC(=O)O[C@H]1CO[C@H]2OCC[C@H]21)S(=O)(=O)c1ccc(N)cc1 | – | MT2 | – | IC50 | 3.3 nM
Cc1c(O)cccc1C(=O)N[C@@H](CSc1ccccc1)[C@H](O)CN1C[C@H]2CCCC[C@H]2C[C@H]1C(=O)NC(C)(C)C | – | human PBMC | – | IC50 | 12 nM
C[C@@H](O[C@H]1OCCN(Cc2n[nH]c(=O)[nH]2)[C@H]1c1ccc(F)cc1)c1cc(C(F)(F)F)cc(C(F)(F)F)c1 | inhibitor | human PBMC | clinical isolate | IC50 | 6370 nM
CSCC[C@H](NC(C)=O)C(=O)N[C@@H](CC(C)C)C(=O)N[C@@H](CCCNC(=N)N)C(=O)N[C@@H](Cc1c[nH]c2ccccc12)C(=O)N[C@@H](CO)C(=O)N[C@@H](CCCNC(=N)N)C(=O)N[C@@H](CCCCN)C(=O)N[C@@H](CC(C)C)C(=O)N1CCC[C@H]1C(=O)N[C@@H](CS)C(=O)N[C@H](C(=O)N[C@@H](CO)C(=O)O)C(C)C | inhibitor | TZM-bl | – | IC50 | > 10000 nM
COc1ccccc1NC(=O)c1ccccc1Cl | – | MT4 | – | IC50 | > 50000 nM
Cc1cccc(C)c1OCC(=O)N[C@@H](Cc1ccccc1)[C@@H](O)C[C@H](Cc1ccccc1)NC(=O)[C@H](C(C)C)N1CCCNC1=O | – | MT4 | – | IC50 | 13 nM
Cc1cn([C@H]2C[C@H](N=[N+]=[N-])[C@@H](CO)O2)c(=O)[nH]c1=O | – | human PBMC | clinical isolate | IC90 | > 1000 nM
CC(C)CN(C[C@@H](O)[C@H](Cc1ccccc1)NC(=O)O[C@H]1CCO[C@H]2OCC[C@H]21)S(=O)(=O)c1ccc(C(=O)O)cc1 | inhibitor | MT2 | – | IC50 | > 1000 nM
CC(C)c1nc(CN(C)C(=O)N[C@H](C(=O)N[C@@H](Cc2ccccc2)C[C@H](O)[C@H](Cc2ccccc2)NC(=O)OCc2cncs2)C(C)C)cs1 | inhibitor | human PBMC | clinical isolate | IC90 | 92.3 nM
CC(C)CN(C[C@@H](O)[C@H](Cc1ccccc1)NC(=O)O[C@H]1CO[C@H]2OCC[C@H]21)S(=O)(=O)c1ccc(B(O)O)cc1 | – | MT4 | – | IC50 | 48.9 nM
CC(C)Nc1cccnc1N1CCN(C(=O)c2cc3cc(NS(C)(=O)=O)ccc3[nH]2)CC1 | inhibitor | human PBMC | clinical isolate | IC50 | 30.6 nM
